By MIC is commonly meant the least concentration at which growth counts as inhibited.

In brackets after ≈: the same amount, converted by molar mass. Bounds are passed on as bounds.

In one test the test system is Actinomyces israelii. In words: Antibacterial activity against Actinomyces israelii, activity expressed as inhibitory zone (mm, diameter). It counts as functional. In a few lines:
(§1)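 Agar diffusion: disks loaded with 0.05 mg drug (stock 1 mg/mL in Me2SO-EtOH 1:9) on brain-heart infusion agar seeded 1:100 with 48-h anaerobe culture grown in thioglycolate broth; incubated anaerobically at 37 °C for 24 h; zone diameter measured in mm.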

A further test deals with Bacteroides fragilis. Kind of test: Antibacterial activity against Bacteroides fragilis, activity expressed as […] inhibitory zone (mm, diameter). The format is functional. A digest of the protocol:
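Agar diffusion vs B. fragilis grown in thioglycolate broth: 0.05 mg drug per paper disk (stock 1 mg/mL, Me2SO-EtOH 1:9), brain-heart infusion agar seeded with 48-h culture at 1:100, anaerobic 37 °C, 24 h; zone diameter in mm.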

For the next test, the system named is Clostridium novyi. In words: Antibacterial activity against Clostridium novyi, activity expressed as inhibitory zone (mm, diameter). The format is functional. A digest of the protocol:
as §1

For test [1], the system named is Candida albicans. Kind of test: Antifungal activity against Candida albicans, activity expressed as […] inhibitory zone (mm, diameter). It counts as functional. In a few lines:
(§2)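 Yeast grown in Sabouraud's dextrose broth, 24-h culture seeded 1:100 into agar; paper disks carrying 0.05 mg drug (from 1 mg/mL stock in Me2SO-EtOH 1:9); 37 °C, read after 48 h as zone diameter (mm).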

For test [2], the system named is Candida albicans. Kind of test: Antifungal activity against Candida albicans, activity expressed as minimum inhibitory concentration ([…]). It counts as functional.
The subject of test [3] is Epidermophyton floccosum. In words: Antifungal activity against Epidermophyton floccosum, activity expressed as inhibitory zone (mm, diameter). It counts as functional. In a few lines:
(§3)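 Dermatophytes grown in Sabouraud's dextrose broth, 4-5 day cultures seeded 1:100 into agar; disks with 0.05 mg drug (1 mg/mL stock, Me2SO-EtOH 1:9); grown and tested at 28 °C, zone diameter (mm) read after 48 h.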

The subject of another test is Cutibacterium acnes. Kind of test: Antibacterial activity against Propionibacterium acnes, activity expressed as inhibitory zone (mm, diameter); QA is questionable activity. It counts as functional, organism-based. A digest of the protocol:
as §1

The subject of test [4] is Saccharomyces cerevisiae. In words: Antifungal activity against Saccharomyces cerevisiae, activity expressed as inhibitory zone (mm, diameter). The format is functional. In a few lines: as §2
Test [5] concerns Saccharomyces cerevisiae. Kind of test: Antifungal activity against Saccharomyces cerevisiae, activity expressed as minimum inhibitory concentration ([…]). It counts as functional.
The test system of test [6] is Tritrichomonas suis. In words: Antiprotozoal activity measured as the conc for < […]% inhibition of Trichomonas foetus. It counts as functional, organism-based.
For another test, the system named is Streptococcus pyogenes. In words: Antibacterial activity against Streptococcus pyogenes C, activity expressed as inhibitory zone (mm, diameter). The format is functional. In a few lines: as §1
The test system of test [7] is Trichomonas vaginalis. Kind of test: Antiprotozoal activity measured as the conc for <[…]% inhibition of Trichomonas vaginalis. It counts as functional, organism-based.
The subject of test [8] is Trichomonas vaginalis. In words: Antiprotozoal activity measured as the conc for<[…]% inhibition of Trichomonas vaginalis. The format is functional, organism-based.
For test [9], the system named is Trichophyton benhamiae. In words: Antifungal activity against Trichophyton mentagrophytes, activity expressed as inhibitory zone (mm, diameter). It counts as functional, Arthroderma benhamiae. A digest of the protocol:
as §3

Test [10] relates to Trichophyton benhamiae. Kind of test: Antifungal activity against Trichophyton mentagrophytes, activity expressed as minimum inhibitory concentration ([…]). It counts as functional, Arthroderma benhamiae.
Test [11] concerns Epidermophyton floccosum. In words: Antifungal activity against Epidermophyton floccosum, activity expressed as minimum inhibitory concentration ([…]). The format is functional.
Test [12] has as its system Entamoeba histolytica. In words: Antiprotozoal activity measured as the conc for 100% inhibition of Entamoeba histolytica. It counts as functional, organism-based. A digest of the protocol: (§4)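 E. histolytica (J 190) grown 48 h at 37 °C in modified Boeck Drbohlav medium, pooled; 0.6 × 10^6 organisms inoculated into 10 mL medium with drug at 32 to 0.06 µg/mL, incubated 48 h.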

Test [13] has as its system Tritrichomonas suis. Kind of test: Antiprotozoal activity measured as the conc for 100% inhibition of Trichomonas foetus. The format is functional, organism-based. In a few lines:
(§5)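 Protozoa grown 48 h (T. vaginalis in TYM 721, T. foetus in TYM 359, E. histolytica J 190 in modified Boeck Drbohlav medium, 37 °C) and pooled; 0.6 × 10^6 organisms into 10-mL tubes with drug 32 to 0.06 µg/mL, 48 h; inhibition scored microscopically against untreated controls as 100, >95, 95-25 or <25%.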

Test [14] deals with Tritrichomonas suis. Kind of test: Antiprotozoal activity measured as the conc for 95-[…]% inhibition of Trichomonas foetus. It counts as functional, organism-based.
The subject of test [15] is Tritrichomonas suis. Kind of test: Antiprotozoal activity measured as the conc for <[…]% inhibition of Trichomonas foetus. The format is functional, organism-based.
In test [16] the test system is Tritrichomonas suis. In words: Antiprotozoal activity measured as the conc for >95% inhibition of Trichomonas foetus. It counts as functional, organism-based. In a few lines:
as §5

The test system of test [17] is Trichomonas vaginalis. In words: Antiprotozoal activity measured as the conc for 100% inhibition of Trichomonas vaginalis. The format is functional, organism-based. In a few lines: as §5
In test [18] the test system is Trichomonas vaginalis. In words: Antiprotozoal activity measured as the conc for 95-[…]% inhibition of Trichomonas vaginalis. It counts as functional, organism-based.
Test [19] has as its system Trichomonas vaginalis. In words: Antiprotozoal activity measured as the conc for >95% inhibition of Trichomonas vaginalis. The format is functional, organism-based. A digest of the protocol:
as §5

The test system of test [20] is Candida albicans. Kind of test: Antifungal activity against Candida albicans, activity expressed as […] inhibitory zone (mm, diameter); QA is questionable activity. It counts as functional, organism-based. A digest of the protocol: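 Agar diffusion on Sabouraud's dextrose agar seeded with 24-h yeast culture at 1:100 in agar; paper disks loaded with 0.05 mg drug (stock 1 mg/mL in Me2SO-EtOH 1:9). Incubated at 37 °C for 48 h; inhibition zone diameter measured in mm.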

The subject of test [21] is Entamoeba histolytica. Kind of test: Antiprotozoal activity measured as the conc for >95% inhibition of Entamoeba histolytica. It counts as functional, organism-based. A digest of the protocol: as §4
The test system of test [22] is Entamoeba histolytica. Kind of test: Antiprotozoal activity measured as the conc for <[…]% inhibition of Entamoeba histolytica,. It counts as functional, organism-based.
The subject of test [23] is Entamoeba histolytica. In words: Antiprotozoal activity measured as the conc for >95% inhibition of Entamoeba histolytica,. The format is functional, organism-based. In a few lines: as §5
The subject of test [24] is Epidermophyton floccosum. In words: Antifungal activity against Epidermophyton floccosum, activity expressed as minimum inhibitory concentration (ug/mL). It counts as functional.
Test [25] concerns Entamoeba histolytica. Kind of test: Antiprotozoal activity measured as the conc for 100% inhibition of Entamoeba histolytica,. The format is functional, organism-based. In a few lines:
as §5

Test [26] has as its system Entamoeba histolytica. Kind of test: Antiprotozoal activity measured as the conc for 95-[…]% inhibition of Entamoeba histolytica. The format is functional, organism-based.
Test [27] relates to Saccharomyces cerevisiae. In words: Antifungal activity against Saccharomyces cerevisiae, activity expressed as minimum inhibitory concentration (ug/mL). It counts as functional.
Test [28] deals with Trichophyton benhamiae. In words: Antifungal activity against Trichophyton mentagrophytes, activity expressed as minimum inhibitory concentration (ug/mL). The format is functional, Arthroderma benhamiae.
Test [29] concerns Candida albicans. Kind of test: Antifungal activity against Candida albicans, activity expressed as minimum inhibitory concentration (ug/mL). It counts as functional. In a few lines: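 Tube dilution in Sabouraud's dextrose broth (ca. 3 mL/tube) at 37 °C; inoculum from 24-h yeast culture, 1:1000 in saline. Drug dissolved in Me2SO-EtOH (1:9), stock 3.2 mg/mL; twofold serial dilutions 32 to 0.06 µg/mL. Read after 48 h; MIC = lowest concentration with no visible growth.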

`COc1ccccc1C[C@H]1NC[C@H](O)[C@H]1OC(C)=O`: the Inhibitory zone in the test on Actinomyces israelii is 0 mm; with Bacteroides fragilis it was 0 mm; in the test on Clostridium novyi, 13 mm; with Candida albicans [1] it was 0 mm; in the test with Epidermophyton floccosum [3], 0 mm; in the test with Cutibacterium acnes, “Questionable activity”. For the same molecule, the Inhibitory zone in the test on Saccharomyces cerevisiae [4], in the test on Streptococcus pyogenes and in the test with Trichophyton benhamiae [9] was 0 mm in each case. Also, the MIC in the test with Candida albicans [2], with Saccharomyces cerevisiae [5], against Trichophyton benhamiae [10] and in the test with Epidermophyton floccosum [11] was above 32 mg/L each time. Also, the Concentration with Tritrichomonas suis [6], with Trichomonas vaginalis [7] and in the test on Trichomonas vaginalis [8] was 32 µg/mL throughout.
Consider `COc1ccc(C[C@H]2NC[C@H](O)[C@H]2OC(C)=O)cc1`, for which the Concentration with Entamoeba histolytica [12] turned out to be 2 µg/mL; in the test on Tritrichomonas suis [13], 4 µg/mL; with Tritrichomonas suis [14], 0.5 µg/mL; in the test with Tritrichomonas suis [15] it was 0.25 µg/mL; with Tritrichomonas suis [16], 1 µg/mL; in the test on Trichomonas vaginalis [17] it was 2 µg/mL. The Concentration was 0.25 µg/mL in the test with Trichomonas vaginalis [18], 0.5 µg/mL in the test with Trichomonas vaginalis [19] and 1 µg/mL in the test with Entamoeba histolytica [21]. For the same molecule, the Inhibitory zone entry in the test on Candida albicans [20] is “Questionable activity”.
As to `Clc1ccccc1C(c1ccccc1)(c1ccccc1)n1ccnc1` [CLOTRIMAZOLE], the Concentration in the test with Entamoeba histolytica [22] is 4 µg/mL; in the test with Entamoeba histolytica [23] it was 16 µg/mL; in the test on Entamoeba histolytica [25] it was 32 µg/mL; with Entamoeba histolytica [26] it was 8 µg/mL; in the test on Trichomonas vaginalis [17], 32 µg/mL; with Trichomonas vaginalis [18] it was 8 µg/mL. For the same molecule, the Concentration with Trichomonas vaginalis [7] was 4 µg/mL. The MIC amounted to 0.06 mg/L (≈ 0.174 µM) against Epidermophyton floccosum [24], 0.06 mg/L (≈ 0.174 µM) against Saccharomyces cerevisiae [27], 0.06 mg/L (≈ 0.174 µM) with Trichophyton benhamiae [28] and 4 mg/L (≈ 11.6 µM) in the test with Candida albicans [29].

Values taken from ChEMBL document CHEMBL1122441, “Structure-activity relationships of synthetic antibiotic analogues of anisomycin” (1983).
